pPAFAH FP inh: inhibitors of human plasma PAF acetylhydrolase (pPAFAH) | Q13093 | recombinant pPAFAH, FP-rhodamine probe fluorescence polarization | inhibition, % at 3.39 µM | 330,000 tested, 1.5% active;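 active = inhibition above the mean inhibition across the screen plus 3 SD, cut at about 25% in these data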;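 also: inhibitors block binding of the rhodamine activity-based probe so polarization drops; 0% = enzyme with DMSO and 100% = wells lacking pPAFAH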
VIM-2 inhibitor: inhibitors of Pseudomonas aeruginosa VIM-2 metallo-beta-lactamase; purified VIM-2, nitrocefin hydrolysis, epi-absorbance fluorescence; inhibition, % at 5.6 µM; 290,000 tested, 0.89% active; AID 1527;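 active = inhibition above the mean of all tested compounds plus 3 SD, cutoff set per screening run, cut at about 7.5% in these data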;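 also: red hydrolysis product quenches plate fluorescence so inhibitors raise well fluorescence; 0% = enzyme with DMSO and 100% = DMSO without enzyme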
IMP-1 inh: blocks Pseudomonas aeruginosa IMP-1 metallo-beta-lactamase; inhibition, % at 5.6 µM; AID 1556; purified IMP-1, nitrocefin hydrolysis, epi-absorbance fluorescence; 290,000 tested, 0.45% active;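 active = inhibition above the mean plus 3 SD of all compounds in the same screening run, cut at about 4.5% in these data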;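 also: 0% = IMP-1 with DMSO and 100% = DMSO wells lacking enzyme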
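Assay system: purified recombinant IMP-1 beta-lactamase. Input: IMP-1 0.2 nM before substrate addition. Buffer or medium: Zinc- and detergent-supplemented HEPES buffer, pH 7.1. Schedule: 25 °C, 15 min preincubation, 25 min reaction. Signal: Epi-absorbance fluorescence, 480 nm excitation, 530 nm emission. Evaluation: percent inhibition from optical density relative to buffer-blank wells.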
PAFAH1B2 FP inh: PAFAH1B2 (human) inhibition. P68402. recombinant PAFAH1B2, FP-rhodamine activity probe, fluorescence polarization. inhibition, % at 3.39 µM. 340,000 tested, 1.2% active;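 active = inhibition above the mean of all tested compounds plus 3 SD, cut at about 24% in these data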;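 also: 0% = enzyme with DMSO and 100% = wells lacking PAFAH1B2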
Target sequence (P68402 whole entry, looked up): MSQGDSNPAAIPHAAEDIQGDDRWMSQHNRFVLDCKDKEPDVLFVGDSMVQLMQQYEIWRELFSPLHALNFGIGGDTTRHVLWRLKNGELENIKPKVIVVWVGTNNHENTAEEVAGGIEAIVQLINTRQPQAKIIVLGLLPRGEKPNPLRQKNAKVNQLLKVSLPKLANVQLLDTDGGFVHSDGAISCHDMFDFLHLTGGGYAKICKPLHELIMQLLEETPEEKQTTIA
PAFAH2 inh: inhibitors of human PAFAH2. recombinant PAFAH2, FP-rhodamine activity probe, fluorescence polarization. inhibition, % at 3.39 µM. 340,000 tested, 0.99% active. Q99487;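 active = inhibition above the mean over all tested compounds plus 3 SD, cut at about 30% in these data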;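 also: inhibitors block probe labeling of enzyme so polarization drops; 0% = enzyme with DMSO and 100% = wells lacking PAFAH2 protein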
PAFAH1B3 FP inh: PAFAH1B3 (human) inhibition | inhibition, % at 3.39 µM | 340,000 tested, 0.28% active | recombinant PAFAH1B3, FP-rhodamine probe, fluorescence polarization | Q15102;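 active = inhibition above the screen-wide average of all tested compounds plus 3 SD, cut at about 25% in these data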;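 also: 0% = enzyme with DMSO only and 100% = wells lacking PAFAH1B3 protein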
Target sequence (Q15102 whole entry, looked up): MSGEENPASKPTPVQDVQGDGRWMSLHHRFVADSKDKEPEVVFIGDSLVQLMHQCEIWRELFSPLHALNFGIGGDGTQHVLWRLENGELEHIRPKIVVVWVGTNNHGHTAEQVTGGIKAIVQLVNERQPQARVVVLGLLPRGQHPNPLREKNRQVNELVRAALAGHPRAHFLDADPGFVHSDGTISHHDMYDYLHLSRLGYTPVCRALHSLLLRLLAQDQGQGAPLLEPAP
PAFAH2 confirm: PAFAH2 (human) inhibition, confirmed | inhibition, % at 3.39 µM | AID 493030 | recombinant PAFAH2, FP-rhodamine activity probe, fluorescence polarization | shares compounds with PAFAH2 inh | 2,300 tested, 65% active;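 active = mean inhibition over three repeats above a set limit taken from the earlier primary screen, cut at about 30% in these data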;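 also: inhibitor blocks binding of rhodamine activity probe so polarization falls; 0% = enzyme with DMSO and 100% = wells lacking PAFAH2 protein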
* marks the source's active call; other numbers are inactive results; x = no result shown. Hits are enriched below; roughly 3.6% of the tested compounds scored in any of these assays.

SMILES | pPAFAH FP inh | VIM-2 inhibitor | IMP-1 inh | PAFAH1B2 FP inh | PAFAH2 inh | PAFAH1B3 FP inh | PAFAH2 confirm
COc1ccc(CNC(=O)CN2C(=O)C(c3ccccc3)Oc3cccnc32)cc1 (configuration not stated) | -6.7 | -1.7 | -0.4 | 2.1 | -2.9 | 1.7 | x
CCc1ccccc1NC(=O)COC(=O)C1C2CC3OC(=O)C1C3C2 (configuration not stated) | 0.1 | -1.9 | 0.2 | 1.5 | 39.6* | 5.3 | 30.8*
CC1Cc2ccccc2N1C(=O)COC(=O)/C=C/c1cccc(F)c1 (configuration not stated) | 2.1 | x | x | 1.1 | 9.5 | 0.9 | x
CN(C(=O)COC(=O)c1ccc(NS(=O)(=O)c2cccs2)cc1)C1CCCCC1 | 21.7 | -1.2 | -2.0 | 0.2 | 69.9* | 11.8 | 72.1*
CN1OC[C@@H]2CN(C(=O)CCc3ccccc3)[C@H](c3cccc(-c4ccc(C#N)cc4)c3)C[C@@H]21 | x | x | x | 7.6 | -1.6 | 8.9 | x
Nc1nnc(CC(=O)N/N=C/c2ccc(-c3ccccc3Cl)o2)s1 | 17.2 | -3.6 | -2.0 | -1.1 | 29.7* | -1.3 | 23.3
COc1cccc(NC(=O)COC(=O)c2ccccc2F)c1 | 13.2 | -3.2 | -2.0 | -2.0 | 76.2* | 6.8 | 70.2*
COc1cc2c(cc1OC)CN(c1ccc(C(N)=O)cc1[N+](=O)[O-])CC2 | 2.1 | -1.0 | -3.6 | -0.4 | 1.3 | 2.8 | x
O=C(OC1CCCCC1)c1ccc2c(c1)C1C=CCC1C(C(=O)O)N2 (configuration not stated) | x | -3.4 | -2.5 | x | x | x | x
Cc1ccc(C(=O)ONc2ccc(N=NC(=O)c3ccccc3O)cc2)cc1 | -6.0 | -5.1 | -3.8 | 6.3 | 44.6* | 9.8 | 22.0
CCN1C(=O)/C(=C\C=C\c2ccccc2[N+](=O)[O-])SC1=S | x | -4.8 | -4.8 | 7.1 | 11.9 | 14.7 | x
O=C(O)c1cccc(NS(=O)(=O)c2ccc3nnn(O)c3c2)c1 | 1.7 | -2.6 | -3.8 | 0.6 | -2.1 | 8.3 | x
O=C(COC(=O)c1ccc(OC(F)F)cc1)Nc1cccc(S(=O)(=O)NC2=NCCC2)c1 | 1.4 | x | x | -1.1 | 31.4* | 10.1 | 18.6
CCc1ccccc1OCC(=O)N1CCN(c2ncccn2)CC1 | x | x | x | -3.9 | 2.4 | 14.6 | x
CCCCCCC(c1c(C)n(C)n(-c2ccccc2)c1=O)c1c(C)n(C)n(-c2ccccc2)c1=O | 0.1 | -0.8 | -2.0 | 4.2 | 69.7* | 1.9 | 70.3*
C=CC[C@H](CC(=O)NCCO)C(=O)N[C@@H](COC(=O)[C@@H](CC=C)Cc1ccc(F)cc1)Cc1ccccc1 | -1.3 | x | x | 1.9 | 6.5 | 0.9 | x
CC(=O)c1c(C)[nH]c(C(=O)OCC(=O)Nc2ccc(Cl)c(S(=O)(=O)N(C)C)c2)c1C | -2.5 | 1.1 | -0.1 | -3.3 | 71.2* | -0.5 | 60.6*
NC(=O)Nc1ccc(C(=O)OCC(=O)NC2CCCCC2)cc1 | 4.1 | -0.8 | -3.6 | -0.1 | 81.2* | 9.0 | 80.2*
O=C(OCn1nnc2ccccc2c1=O)c1cccs1 | 6.7 | -2.8 | -1.8 | 6.2 | 47.0* | 5.0 | 36.5*
CC(=O)C1=C(O)C(=O)N(c2cc(C(C)(C)C)on2)C1c1ccc(Br)cc1 (configuration not stated) | 7.2 | 1.9 | 1.0 | 13.7 | 33.9* | 7.4 | 22.6
O=C(CNS(=O)(=O)c1ccc(Br)s1)NCc1ccccc1 | 1.8 | -3.1 | -2.7 | 4.5 | 1.9 | 5.7 | x
O=S(=O)(c1ccc(Cl)s1)N1CCCCC1 | 0.3 | -1.5 | -3.7 | 10.9 | 1.5 | 2.8 | x
COCCN=C1Sc2nc3cc(C)c(C)cc3cc2CN1Cc1cccs1 | 1.7 | -0.8 | -0.1 | -0.6 | -2.6 | -7.2 | x
Cn1c2ccccc2n2c(=O)c(Cl)c(-c3ccccc3)c(C#N)c12 | 5.5 | -1.6 | -5.1 | 5.3 | 38.9* | 11.8 | 23.9
COc1cc(/C=C/C(=O)OCC(=O)NCc2cccs2)ccc1OCC#N | 5.8 | -0.4 | -3.4 | 1.5 | 52.6* | -2.0 | 52.0*
SMILES | pPAFAH FP inh | VIM-2 inhibitor | IMP-1 inh | PAFAH1B2 FP inh | PAFAH2 inh | PAFAH1B3 FP inh | PAFAH2 confirm
O=C(COC(=O)C1CC2CCCC(C1)C2=O)Nc1cccc(F)c1 (configuration not stated) | -3.9 | x | x | 7.1 | 67.5* | 3.6 | 68.6*
O=C1c2cccc3cccc(c23)C(=O)N1OS(=O)(=O)c1ccc(Cl)cc1 | 4.7 | -2.7 | -4.7 | 2.6 | 33.2* | 9.7 | 34.4*
C#C[C@]1(O)CC[C@H]2[C@@H]3CCc4cc(OC)ccc4[C@H]3CC[C@@]21C | -2.7 | -1.6 | -2.0 | -0.6 | 25.8 | 9.7 | x
CC(=O)c1ccc(NC(=O)c2ccc(CNc3c(N4CCOCC4)c(=O)c3=O)cc2)cc1 | -1.7 | -1.0 | -3.0 | 0.9 | 70.4* | 10.0 | 62.7*
CC(=O)c1ccc(NC(=O)c2ccc(CNc3c(N4CCCC4)c(=O)c3=O)cc2)cc1 | 6.8 | -1.4 | -1.3 | 7.3 | 62.4* | -5.1 | 65.0*
CC(C)CCNC(=O)COC(=O)c1cc(Br)c(Br)s1 | 11.5 | -3.0 | -2.6 | -1.1 | 31.6* | 6.5 | 17.5
C=CCNC(=O)COC(=O)c1ccc(C)c(NC(=O)c2ccco2)c1 | 1.2 | 1.6 | -0.6 | 4.8 | 36.4* | 0.3 | 29.7*
C=CCn1c(CCC(=O)O)ccc1-c1ccc(OC)cc1 | 20.2 | -4.1 | -0.9 | -2.5 | -5.0 | -8.0 | x
NS(=O)(=O)c1cc(C(=O)Nc2ccc3c(c2)CCC3)ccc1Cl | -3.5 | -0.9 | -3.5 | 0.2 | 6.8 | -3.0 | x
CC(C)Oc1ccc(C2CC(=O)N(C)C2=O)cc1 (configuration not stated) | 6.8 | -4.1 | -3.8 | 1.4 | -1.3 | 6.7 | x
CCCCOc1ccc(/C(O)=C2/C(=O)C(=O)N(Cc3cccnc3)C2c2ccncc2)c(C)c1 (configuration not stated) | 4.9 | -1.1 | -4.1 | -0.4 | 1.7 | 2.5 | x
CCN(CC)c1ccc(/C=N/n2c(-c3ccccc3Br)n[nH]c2=S)cc1 | 17.1 | -3.0 | -3.8 | 9.1 | 30.7* | 0.9 | 9.8
O=C1/C(=C/c2ccc(O)c([N+](=O)[O-])c2)SC(=S)N1Cc1ccccc1 | 11.0 | -1.4 | -1.5 | 4.7 | 25.3 | -2.9 | x
Cc1ccsc1C(=O)OCC(=O)Nc1cccc(S(=O)(=O)NC2=NCCCCC2)c1 | 3.1 | -0.9 | 1.4 | 4.7 | 45.6* | 3.6 | 32.6*
COc1cccc(NC(=O)COC(=O)C2C3CC4OC(=O)C2C4C3)c1 (configuration not stated) | 5.2 | -2.7 | -1.0 | 1.4 | 78.8* | 10.6 | 68.5*
COc1cccc(/C=C/C(=O)OCC(=O)c2ccccc2)c1OC | 8.8 | x | x | 6.8 | 57.6* | 10.7 | 33.5*
Cc1ccc(S(=O)(=O)n2nc(OC(=O)c3c(F)cccc3Cl)cc2N)cc1 | 3.6 | -3.1 | -4.1 | 14.6 | 33.5* | 9.3 | 11.7
CC1CCCC(NC(=O)Cc2ccc(Br)cc2)C1C (configuration not stated) | 8.8 | -2.0 | -1.1 | -1.2 | -4.5 | 2.7 | x

Source: PubChem (The Scripps Research Institute Molecular Screening Center)
